# From PubChem BioAssay
# b-catenin transl: beta-catenin nuclear translocation modulation. 0.3% of 190,000 active. HeLa beta-catenin nuclear translocation, immunofluorescence imaging. AID 1665. nuclear translocation activity, % at 5 µM;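 active = nuclear translocation activity above 50% at 5 µM, with a well cell count of 50 or more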;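 also: per-cell ratio of nuclear to cytoplasmic median beta-catenin stain intensity; plate controls were DMSO negative control for no effect and GSK-3 inhibitor IX positive control for full effect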
#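 test system = HeLa cells, endogenous beta-catenin | dosing = single 5 µM dose plus 0.02–20 µM confirmation series | times = compound treatment 24 h, 37°C, 5% CO2 | technique = beta-catenin immunofluorescence imaging with DAPI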
# Ba/F3 V617F tox: lowers viability of Ba/F3 cells expressing EpoR and JAK2V617F; ATP luminescence; inhibition, % at 5.6 µM; 1.1% of 220,000 active; AID 1446;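 active = inhibition above the campaign mean plus 3 SD over all tested compounds, cut at about 24% in these data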;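 also: cytokine-independent growth of Ba/F3 cells driven by EpoR plus mutant JAK2; 0% = DMSO-treated cells and 100% = JAK inhibitor I control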
# BaF3 parental: reduces parental Ba/F3 cell viability, JAK2V617F counter-screen. CellTiter-Glo ATP luminescence. AID 1486. inhibition, % at 5.6 µM. 1.1% of 220,000 active;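 active = inhibition above a per-campaign cutoff, the mean inhibition of all tested compounds plus 3 SD, cut at about 27% in these data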;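 also: 0% = DMSO wells and 100% = JAK Inhibitor I control wells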
# MT stabilize HCS: stabilizes microtubules in HeLa cells. HeLa tubulin immunostaining HCS, 24 h; share of cells brighter than vehicle mean+2SD. % tubulin-high responders, % at 10 µM. 0.83% of 200,000 active;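 active = plate Z-score above 3 for both tubulin-high and condensed-nucleus cell shares, with cell loss under 80%, at 10 µM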;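 also: anti alpha tubulin signal scored within the nucleus-defined area of each cell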
# APP 5UTR inh: APP translation inhibition | AID 1285 | SH-SY5Y APP 5'UTR-luciferase reporter, luminescence | 0.82% of 190,000 active | inhibition, % at 2 µM;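 active = inhibition above a set limit, derived from the sample mean plus 3 SD, cut at about 45% in these data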
# IEC-6 cytotox: counter-screen for KLF5 inhibitors: cytotoxicity in IEC-6 cells. inhibition, % at 5 µM. IEC-6 cytotoxicity, luminescence viability. 0.78% of 290,000 active;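 also: 0% = plate median of test compound wells and 100% = cytotoxic reference compound wells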
# IEC-6 cytotox cf: confirmation of cytotoxic compounds in rat IEC-6 intestinal epithelial cells; shares compounds with IEC-6 cytotox; IEC-6 rat intestinal epithelial viability, luminescence; inhibition, % at 5 µM; 63% of 1,900 active;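 also: 0% = vehicle and 100% = reference cytotoxic drug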
# * hit, by the source's call; · = no result shown. An excerpt weighted towards active compounds, which were near 2.2% of everything screened. Rule as the data show it, unless noted: active = inhibition above about 22%; inactive = the rest.
SMILES,b-catenin transl,Ba/F3 V617F tox,BaF3 parental,MT stabilize HCS,APP 5UTR inh,IEC-6 cytotox,IEC-6 cytotox cf
COc1ccc(-c2noc3c2-c2nc(-c4ccc(Cl)cc4)sc2CC3)cc1,·,·,·,·,·,12,·
Cc1ccc(C(C)C)c(OCc2ccc(C(=O)N/N=C/c3cccc(O)c3O)cc2)c1,1,97*,90*,6,80*,41*,78*
Cc1nc2c(sc3nc4c(cc32)COC(C)(C)C4)c(=O)n1CC(=O)NCc1ccco1,·,76*,79*,28*,-5,63*,38*
COc1ccccc1N(C)S(=O)(=O)c1ccc(C(=O)N2CCCc3ccccc32)cc1,·,·,·,·,·,5,·
Cc1ccc(N/N=C(\Cc2nc3ccccc3[nH]2)c2ccccc2)cc1,107*,14,19,5,92*,55*,61*
Cc1ccc(C)c(Cn2c(C(=O)OC(C)C)cc3c2ccn3C)c1,0,5,2,3,-1,29*,17
O=C(CN1C(=O)c2ccccc2C1=O)Nc1ccc(S(=O)(=O)N2CCOCC2)cc1,1,3,5,2,-5,0,·
O=[N+]([O-])c1ccc(C[n+]2cccc3ccccc32)cc1,1,0,-1,4,-20,4,·
COc1cc2cc(-c3ccc(O)cc3O)nc(C)c2cc1OC,·,·,·,·,·,22*,16
OCCC1CN(CCCc2ccccc2)CCN1Cc1ccccc1 (centres undefined),0,-4,1,·,·,23*,3
COc1cccc(N2CCN(C(=O)C3CCN(S(=O)(=O)c4ccc5c(c4)CC(C)N5C(C)=O)CC3)CC2)c1 (centres undefined),·,·,·,·,·,0,·
Cc1c(O)ccc(C(=O)CN2CCN(Cc3ccc4c(c3)OCO4)CC2)c1O,1,6,-2,2,-4,60*,4
c1ccc(CN(Cc2ccccc2)c2ncnc3c2nnn3Cc2ccccc2)cc1,0,-1,0,·,·,5,·
COc1ccc2c(c1)C(C)=CC(C)(C)N2S(=O)(=O)c1ccc(NC(C)=O)cc1,·,·,·,·,·,90*,57*
Cc1ccc(/C=N/NC(=O)c2cccnc2)o1,1,-1,2,4,11,3,·
Cc1cccc(N2CCN(C(=O)C3CCC(=O)N(Cc4ccccc4F)C3)CC2)c1C (centres undefined),·,·,·,·,·,0,·
Cc1cccc(Nc2nc(N3CCOCC3)nc(N3CCOCC3)n2)c1,·,·,·,·,·,64*,37*
CC(C)(C)c1ccc2c(c1)N(CC(=O)N1CCCC1)C(=O)CO2,·,·,·,·,·,-6,·
COc1cccc(CNC(=O)c2nnn(CC(=O)Nc3ccc(Br)cc3)c2N)c1,·,·,·,·,·,34*,18
Cc1ccc(N(CC(=O)N2CCN(Cc3ccccc3)CC2)S(C)(=O)=O)cc1C,·,·,·,·,·,-3,·
O=[N+]([O-])c1c(Nc2cccc(O)c2)cc(Cl)c2nonc12,·,·,·,·,·,100*,29*
CCN(Cc1ccc(O)cc1)CC1CCCN(CCc2cccc(F)c2)C1 (centres undefined),·,·,·,·,·,7,·
Cc1ccc(N(CC(O)CN2CCCCC2)S(=O)(=O)c2ccccc2)cc1 (centres undefined),·,·,·,·,·,-4,·
Cc1cc(NC(=O)c2ccc3c(c2)OCCO3)ccc1NC(=O)c1cc2ccccc2o1,0,-3,3,3,-28,3,·
COc1ccc(/C=C2\CN(Cc3ccccc3)C/C(=C\c3ccc(OC)c(O)c3)C2=O)cc1O,·,·,·,·,·,33*,15
SMILES,b-catenin transl,Ba/F3 V617F tox,BaF3 parental,MT stabilize HCS,APP 5UTR inh,IEC-6 cytotox,IEC-6 cytotox cf
O=[N+]([O-])c1ccccc1OCCCOc1cccc2cccnc12,·,·,·,·,·,4,·
O=C(Cc1ccc(N2CCNC2=O)cc1)N1CCCC(Nc2cccc(F)c2)C1 (centres undefined),·,·,·,·,·,71*,56*
Cc1cccc(OCCN2C(=O)C(=O)c3cc(C)ccc32)c1,2,86*,84*,3,93*,79*,56*
CCOc1ccc(NC(=O)c2cc(OC)nc3ccccc23)cc1,·,·,·,·,·,88*,53*
COc1ccc(-n2c(-c3ccc(Br)cc3)n[nH]c2=S)cc1,·,·,·,·,·,-3,·
N#CC(C#N)=C1C=CC=CN1/C(=C\c1ccco1)C(=O)c1ccccc1,-1,92*,71*,1,96*,74*,7
Cc1c(Nc2cc(Cl)c3nonc3c2[N+](=O)[O-])c(=O)n(-c2ccccc2)n1C,·,95*,103*,3,95*,96*,9
Cc1ccc(Nc2nc(N3CCOCC3)nc(N3CCOCC3)n2)cc1C,·,·,·,·,·,84*,88*
Cc1ccc2nccc(C(=O)N3CCCC(Nc4ccc(F)cc4)C3)c2c1 (centres undefined),·,·,·,·,·,3,·
CC(C)OC(=O)c1ccc2nc3ccccc3nc2c1,·,·,·,·,·,24*,20
COc1ccc(C)cc1NS(=O)(=O)c1ccc(-c2cnc(C3CC3)o2)cc1,·,·,·,·,·,90*,62*
COc1ccc(CNC(=O)C/C(C)=N/NC(=O)c2ccc(OC)cc2OC)cc1,·,·,·,·,·,4,·
COc1ccc(S(=O)(=O)N2N=C(C)Oc3ccccc3C2=O)cc1,80*,86*,76*,37*,85*,68*,45*
CN1/C(=C/c2cccc[n+]2CCO)Sc2ccccc21,·,·,·,·,·,3,·
CC1(C)CC(=O)C=C(N2CCN(C3=CC(=O)CC(C)(C)C3)CC2)C1,-1,·,·,·,·,·,·
CCOC(=O)N1CCN(Cc2ccc3c(c2)OCO3)CC1,·,·,·,·,·,-6,·
O=C(O)c1nn(CCOc2c(Cl)cccc2Cl)c(=O)c2ccccc12,·,·,·,·,·,40*,18
COc1cc(SC)ccc1C(=O)Nc1ccc2ncccc2c1,·,·,·,·,·,10,·
COC(=O)C1CN(C(=O)COc2cccc(C)c2C)c2ccccc2O1 (centres undefined),·,·,·,·,·,-7,·
Cc1ccc(N=Cc2c(C)[nH]n(-c3nc4ccccc4[nH]3)c2=O)cc1,0,26*,39*,2,-22,35*,53*
Cc1ccc(C(C)(C)C)c(SCC(=O)Nc2nnc(C)s2)c1,·,·,·,·,·,-3,·
COc1cc(CN2CCc3ccccc3C2)ccc1O,1,97*,103*,·,·,30*,16
NCCNc1ccc(C(=O)N2c3ccccc3Sc3ccccc32)cc1[N+](=O)[O-],·,·,·,·,·,35*,24*
c1ccc(-c2c[nH]c3[n+]2CCCCC3)cc1,·,3,6,2,7,0,·
COCCn1c(CN2CCN(C(=O)c3ccco3)CC2)nc2c1c(=O)n(C)c(=O)n2C,·,·,·,·,·,-5,·
COc1ccc(N2CCN(C(=O)c3ccccc3N(C)S(=O)(=O)c3ccc(C)cc3)CC2)cc1,·,·,·,·,·,0,·
Cc1ccc(C(=O)NCc2ccco2)c(C)c1,·,·,·,·,·,-3,·
O=C(CSc1nc2ccccc2c(=O)[nH]1)Nc1ccccc1C(F)(F)F,·,·,·,·,·,29*,18
COc1ccccc1-c1nnc(Nc2nc3c(OC)cccc3s2)o1,48,72*,76*,19,87*,69*,73*
